≈ marks a conversion by molar mass, not a printed value.
Tests used:
physchem [1] = assay: physchem
physchem [2] = settings: octanol/water, pH 7.4
[3] = Solubility in FaSSIF-V1 medium; type: physicochemical
[4] = Solubility in FeSSIF-V1 medium; type: physicochemical
[5] = Aqueous solubility at pH 7; type: physicochemical
[6] = Plasma concentration in DBA/1 mouse plasma at 30 mg/kg, po administered as single dose measured after 24 hrs; type: ADME, organism-based
How it was run: (§1)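 Naive male DBA/1 mice received one oral dose within the 1–100 mg/kg range, alongside a vehicle group. Compound plasma concentration was measured at 0.5, 6 or 24 h post-dose, with n = 3–5 per dose group. Values are mean + SEM, and the limit of quantification was 1.52 ng/mL.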

[7] = Drug level in plasma of DBA/1 mouse at 1 to 100 mg/kg, po administered as single dose measured after 0.5 to 24 hrs; type: ADME, organism-based; settings: in vivo, dose 1-100 mg/kg, time 0.5-24 hrs
How it was run: as §1

[8] = Cmax in DBA/1 mouse plasma at 1 mg/kg, po administered as single dose measured after 0.5 hrs; type: ADME, organism-based; parameters: route oral, time 0.5 hrs, dose 1 mg/kg
How it was run: as §1

[9] = Tmax in DBA/1 mouse at 1 to 100 mg/kg, po administered as single dose measured after 0.5 to 24 hrs; type: ADME, organism-based; settings: in vivo, dose 1-100 mg/kg, time 0.5-24 hrs
How it was run: as §1

[10] = Cmax in DBA/1 mouse plasma at 100 mg/kg, po administered as single dose measured after 0.5 hrs; type: ADME, organism-based; parameters: route oral, dose 100 mg/kg, time 0.5 hrs
How it was run: as §1

[11] = Plasma concentration in DBA/1 mouse plasma at 100 mg/kg, po administered as single dose measured after 24 hrs; type: ADME, organism-based
How it was run: as §1

[12] = Plasma concentration in beagle dog at 1 mg/kg, po after 8 hrs by LC-MS-MS analysis; type: ADME, organism-based, Canis lupus familiaris
How it was run: (§2)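 Dogs received a single oral dose of 1 mg/kg (n = 2). Parameters are averages and Tmax is the median. Plasma was sampled at 8 h post-dose, among other times. Bioavailability is referenced to the 1 mg/kg iv dose (n = 2).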

[13] = Cmax in Wistar rat at 10 mg/kg, po after 24 hrs by LC-MS-MS analysis; type: ADME, organism-based; parameters: route oral, time 24 hrs, dose 10 mg/kg; settings: in vivo
How it was run: (§3)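 Rats received a single oral dose of 10 mg/kg (n = 3). Parameters are averages and Tmax is the median. Plasma was sampled at 8 h post-dose, among other times. Bioavailability is referenced to the 1 mg/kg iv dose (n = 2).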

[14] = Tmax in Wistar rat at 10 mg/kg, po after 24 hrs by LC-MS-MS analysis; type: ADME, organism-based; settings: in vivo
How it was run: as §3

[15] = Oral bioavailability in beagle dog at 1 mg/kg after 24 hrs by LC-MS-MS analysis; type: ADME, organism-based, Canis lupus familiaris; settings: in vivo
How it was run: as §2

[16] = AUC (0 to infinity) in Wistar rat at 1 mg/kg, iv after 24 hrs by LC-MS-MS analysis; type: ADME, organism-based; parameters: route intravenous, dose 1 mg/kg, time 24 hrs; settings: in vivo
How it was run: (§4)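 Single intravenous dose of 1 mg/kg in rat and in dog, with n = 2 animals per species. Parameters are reported as averages. Blood clearance is plasma clearance corrected for blood/plasma partitioning and expressed as a fraction of liver blood flow.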

[17] = Cmax in beagle dog at 1 mg/kg, po after 24 hrs by LC-MS-MS analysis; type: ADME, organism-based, Canis lupus familiaris; parameters: route oral, dose 1 mg/kg, time 24 hrs; settings: in vivo
How it was run: as §2

[18] = Volume of distribution at steady state in Wistar rat at 1 mg/kg, iv after 24 hrs by LC-MS-MS analysis; type: ADME, organism-based; settings: in vivo, read-out: Vdss
How it was run: as §4

[19] = Oral bioavailability in Wistar rat at 10 mg/kg after 24 hrs by LC-MS-MS analysis; type: ADME, organism-based; settings: in vivo
How it was run: as §3

[20] = AUC (0 to last) in Wistar rat at 10 mg/kg, po after 24 hrs by LC-MS-MS analysis; type: ADME, organism-based; parameters: route oral, dose 10 mg/kg, time 24 hrs; settings: in vivo
How it was run: as §3

[21] = AUC (0 to last) in beagle dog at 1 mg/kg, po after 24 hrs by LC-MS-MS analysis; type: ADME, organism-based, Canis lupus familiaris; parameters: route oral, time 24 hrs, dose 1 mg/kg; settings: in vivo
How it was run: as §2

[22] = AUC (0 to infinity) in beagle dog at 1 mg/kg, iv after 24 hrs by LC-MS-MS analysis; type: ADME, organism-based, Canis lupus familiaris; parameters: route intravenous, dose 1 mg/kg, time 24 hrs; settings: in vivo
How it was run: as §4

[23] = Volume of distribution at steady state in beagle dog at 1 mg/kg, iv after 24 hrs by LC-MS-MS analysis; type: ADME, organism-based, Canis lupus familiaris; settings: in vivo, read-out: Vdss
How it was run: as §4

[24] = Plasma concentration in Wistar rat at 10 mg/kg, po after 8 hrs by LC-MS-MS analysis; type: ADME, organism-based
How it was run: as §3

[25] = Tmax in beagle dog at 1 mg/kg, po after 24 hrs by LC-MS-MS analysis; type: ADME, organism-based, Canis lupus familiaris; settings: in vivo
How it was run: as §2

pKa (physchem [1]) | logD (physchem [2]) | Compound | further results
7.3 | 1.7 | CN1CC[C@H](NC(=O)c2cc(-c3ccc(F)cc3F)on2)[C@@H](C(=O)NC2(c3ncccn3)CC2)C1 | 
6.2 | 2.7 | O=C(N[C@H]1CCN(CC2(F)CC2)C[C@@H]1C(=O)NC1(c2ncccn2)CC1)c1cc(-c2ccc(F)cc2F)on1 | 
6.8 | 2.2 | O=C(N[C@H]1CCN(CCCF)C[C@@H]1C(=O)NC1(c2ncccn2)CC1)c1cc(-c2ccc(F)cc2F)on1 | 
 | 1.6 | O=C(NC1CCN(C2CCCCC2)CC1)c1noc(-c2ccc(F)cc2F)n1 | 
 | 3.9 | C[C@@H](NC(=O)[C@H]1CN(C2CCCCC2)CC[C@@H]1NC(=O)c1cc(-c2ccc(F)cc2F)on1)c1ccccn1 | solubility [3]: 38 µg/mL (≈ 70.7 µM); solubility [4]: > 910 µg/mL; solubility [5]: 4 µg/mL (≈ 7.44 µM)
7.4 | 2.9 | O=C(N[C@H]1CCN(C2CCC2)C[C@@H]1C(=O)NC1(c2ncccn2)CC1)c1cc(-c2ccc(F)cc2F)on1 | 
6.7 | 1.9 | COCCN1CC[C@H](NC(=O)c2cc(-c3ccc(F)cc3F)on2)[C@@H](C(=O)NC2(c3ncccn3)CC2)C1 | 
 | 3.8 | CC(C)(NC(=O)[C@H]1CN(C2CCCCC2)CC[C@@H]1NC(=O)c1cc(-c2ccc(F)cc2F)on1)c1ccccn1 | 
7.6 | 1.8 | CCN1CC[C@H](NC(=O)c2cc(-c3ccc(F)cc3F)on2)[C@@H](C(=O)NC2(c3ncccn3)CC2)C1 | 
8.1 | 0.6 | O=C(N[C@H]1CCNC[C@@H]1C(=O)NC1(c2ncccn2)CC1)c1cc(-c2ccc(F)cc2F)on1 | 
 | > 4.1 | C[C@@H](NC(=O)[C@H]1CN(C2CCCCC2)CC[C@@H]1NC(=O)c1cc(-c2ccc(F)cc2F)on1)c1ccccc1 | 
7.7 | 2.5 | O=C(N[C@H]1CCN(CC2CC2)C[C@@H]1C(=O)NC1(c2ncccn2)CC1)c1cc(-c2ccc(F)cc2F)on1 | concentration at 24 h [6]: < 1.52 ng/mL; Drug uptake [7]: Dose-dependent effect; Cmax [8]: 6 ng/mL; Tmax [9]: 30 min; Cmax [10]: 4280 ng/mL; concentration at 24 h [11]: 14 ng/mL; solubility [3]: 513 µg/mL (≈ 982 µM); solubility [4]: > 880 µg/mL; solubility [5]: 374 µg/mL (≈ 716 µM)
8 | 1.8 | CC(C)N1CC[C@H](NC(=O)c2cc(-c3ccc(F)cc3F)on2)[C@@H](C(=O)NC2(c3ncccn3)CC2)C1 | 
 | > 4.1 | O=C(N[C@H]1CCN(C2CCCCC2)C[C@@H]1C(=O)NCc1ccccc1)c1cc(-c2ccc(F)cc2F)on1 | 
6.1 | 2.4 | O=C(N[C@H]1CCN(C2CC2)C[C@@H]1C(=O)NC1(c2ncccn2)CC1)c1cc(-c2ccc(F)cc2F)on1 | 
7.6 | 2.5 | CCCN1CC[C@H](NC(=O)c2cc(-c3ccc(F)cc3F)on2)[C@@H](C(=O)NC2(c3ncccn3)CC2)C1 | 
 | > 3.8 | O=C(N[C@H]1CCN(C2CCCCC2)C[C@@H]1C(=O)NC1(c2ccccn2)CC1)c1cc(-c2ccc(F)cc2F)on1 | 
5.2 | 2.9 | O=C(N[C@H]1CCN(C2CC(F)(F)C2)C[C@@H]1C(=O)NC1(c2ncccn2)CC1)c1cc(-c2ccc(F)cc2F)on1 | 
 |  | O=C(NC1CCN(C2CCCCC2)CC1)c1cc(-c2ccc(F)cc2F)on1 | solubility [3]: 144 µg/mL (≈ 370 µM); solubility [4]: 196 µg/mL (≈ 503 µM); solubility [5]: 15 µg/mL (≈ 38.5 µM)
 | 2.9 | O=C(N[C@H]1CCN(C2CCCCC2)C[C@@H]1C(=O)NC1(c2ncccn2)CC1)c1cc(-c2ccc(F)cc2F)on1 | 
 |  | Cl.O=C(N[C@H]1CCN(CC2CC2)C[C@@H]1C(=O)NC1(c2ncccn2)CC1)c1cc(-c2ccc(F)cc2F)on1 | concentration at 8 h [12]: 185 ng/mL; Cmax [13]: 600 ng/mL; Tmax [14]: 30 min; bioavailability [15]: 61%; AUC [16]: 238 ng·h/mL; Cmax [17]: 314 ng/mL; Vd [18]: 3.6 L/kg; bioavailability [19]: 35%; AUClast [20]: 827 ng·h/mL; AUClast [21]: 3620 ng·h/mL; AUC [22]: 5940 ng·h/mL; Vd [23]: 1.6 L/kg; concentration at 8 h [24]: 18.3 ng/mL; Tmax [25]: 90 min
7.7 | 3.1 | O=C(N[C@H]1CCN(CC2CCC2)C[C@@H]1C(=O)NC1(c2ncccn2)CC1)c1cc(-c2ccc(F)cc2F)on1 | 
< 2 | 1.6 | CC(=O)N1CC[C@H](NC(=O)c2cc(-c3ccc(F)cc3F)on2)[C@@H](C(=O)NC2(c3ncccn3)CC2)C1 | 
 |  | CN(C)C(=O)[C@H]1CN(C2CCCCC2)CC[C@@H]1NC(=O)c1cc(-c2ccc(F)cc2F)on1 (racemic) | solubility [3]: 569 µg/mL (≈ 1240 µM); solubility [4]: 652 µg/mL (≈ 1420 µM); solubility [5]: 192 µg/mL (≈ 417 µM)

Reference: ChEMBL document CHEMBL4699667, “Discovery of the Potent, Selective, Orally Available CXCR7 Antagonist ACT-1004-1239” (J Med Chem, 2020)
